Calls of active or inactive are those of the source. No cut-off for these calls is given here.
How the values were obtained:
Type in all cases: functional
HCT-15 = assay: Growth inhibition of human HCT15 cells at 10 uM after 48 hrs by coulter counter method; details: HCT-15, 48 h, read-out: GI
Outline: (§1)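 NCI 60-cell-line panel, single dose. Compound dissolved first in DMSO, then diluted in phosphate-buffered saline so that every final dilution held under 1% DMSO. Duplicate wells received cells at 6 × 10⁴ cells/ml. Controls held PBS/DMSO at the same dilution. Plates were incubated 48 h at 37 °C under 5% CO₂. Cells were then diluted 10-fold in saline and counted on a Coulter counter, with counts corrected for the dilution. Results are given as percent growth inhibition.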

OVCAR-8 = assay: Growth inhibition of human OVCAR8 cells at 10 uM after 48 hrs by coulter counter method; details: OVCAR-8, 48 h, read-out: GI; outline: as §1
UACC-257 = assay: Growth inhibition of human UACC257 cells at 10 uM after 48 hrs by coulter counter method; details: UACC-257, 48 h, read-out: GI; outline: as §1
NCI/ADR-RES = assay: Growth inhibition of human NCI/ADR-RES cells at 10 uM after 48 hrs by coulter counter method; details: read-out: GI; outline: as §1
Malme-3M = assay: Growth inhibition of human MALME-3M cells at 10 uM after 48 hrs by coulter counter method; details: read-out: GI; outline: as §1
SR = assay: Growth inhibition of human SR cells at 10 uM after 48 hrs by coulter counter method; details: read-out: GI; outline: as §1
MOLT-4 = assay: Growth inhibition of human MOLT4 cells at 10 uM after 48 hrs by coulter counter method; details: MOLT-4, 48 h, read-out: GI; outline: as §1
SK-MEL-28 = assay: Growth inhibition of human SK-MEL-28 cells at 10 uM after 48 hrs by coulter counter method; details: SK-MEL-28, 48 h, read-out: GI; outline: as §1
SNB-19 = assay: Growth inhibition of human SNB19 cells at 10 uM after 48 hrs by coulter counter method; details: SNB-19, 48 h, read-out: GI; outline: as §1
CAKI-1 = assay: Growth inhibition of human Caki1 cells at 10 uM after 48 hrs by coulter counter method; outline: as §1
SN12C = assay: Growth inhibition of human SN12C cells at 10 uM after 48 hrs by coulter counter method; details: read-out: GI; outline: as §1
LOX IMVI = assay: Growth inhibition of human LOXIMVI cells at 10 uM after 48 hrs by coulter counter method; outline: as §1
MDA-MB-468 = assay: Growth inhibition of human MDA-MB-468 cells at 10 uM after 48 hrs by coulter counter method; details: MDA-MB-468, 48 h, read-out: GI; outline: as §1
UACC-62 = assay: Growth inhibition of human UACC62 cells at 10 uM after 48 hrs by coulter counter method; details: UACC-62, 48 h, read-out: GI; outline: as §1
PC-3 = assay: Growth inhibition of human PC3 cells at 10 uM after 48 hrs by coulter counter method; details: PC-3, 48 h, read-out: GI; outline: as §1
NCI-H322M = assay: Growth inhibition of human NCI-H322M cells at 10 uM after 48 hrs by coulter counter method; details: read-out: GI; outline: as §1
NCI-H226 = assay: Growth inhibition of human NCI-H226 cells at 10 uM after 48 hrs by coulter counter method; details: NCI-H226, 48 h, read-out: GI; outline: as §1
EKVX = assay: Growth inhibition of human EKVX cells at 10 uM after 48 hrs by coulter counter method; details: read-out: GI; outline: as §1
IGROV-1 = assay: Growth inhibition of human IGROV1 cells at 10 uM after 48 hrs by coulter counter method; outline: as §1
BT-549 = assay: Growth inhibition of human BT549 cells at 10 uM after 48 hrs by coulter counter method; details: BT-549, 48 h, read-out: GI; outline: as §1
SF-295 = assay: Growth inhibition of human SF295 cells at 10 uM after 48 hrs by coulter counter method; details: SF-295, 48 h, read-out: GI; outline: as §1
MCF7 = assay: Growth inhibition of human MCF7 cells at 10 uM after 48 hrs by coulter counter method; details: MCF7, 48 h, read-out: GI; outline: as §1
786-0 = assay: Growth inhibition of human 786-0 cells at 10 uM after 48 hrs by coulter counter method; details: 786-0, 48 h, read-out: GI; outline: as §1
NCI-H23 = assay: Growth inhibition of human NCI-H23 cells at 10 uM after 48 hrs by coulter counter method; details: NCI-H23, 48 h, read-out: GI; outline: as §1
NCI-H522 = assay: Growth inhibition of human NCI-H522 cells at 10 uM after 48 hrs by coulter counter method; details: NCI-H522, 48 h, read-out: GI; outline: as §1
HT-29 = assay: Growth inhibition of human HT-29 cells at 10 uM after 48 hrs by coulter counter method; details: HT-29, 48 h, read-out: GI; outline: as §1
TK-10 = assay: Growth inhibition of human TK10 cells at 10 uM after 48 hrs by coulter counter method; details: TK-10, 48 h, read-out: GI; outline: as §1
T47D = assay: Growth inhibition of human T47D cells at 10 uM after 48 hrs by coulter counter method; details: read-out: GI; outline: as §1
KM12 = assay: Growth inhibition of human KM12 cells at 10 uM after 48 hrs by coulter counter method; details: KM12, 48 h, read-out: GI; outline: as §1
K562 = assay: Growth inhibition of human K562 cells at 10 uM after 48 hrs by coulter counter method; details: K562, 48 h, read-out: GI; outline: as §1
CCRF-CEM = assay: Growth inhibition of human CCRF-CEM cells at 10 uM after 48 hrs by coulter counter method; details: read-out: GI; outline: as §1
SK-MEL-2 = assay: Growth inhibition of human SK-MEL-2 cells at 10 uM after 48 hrs by coulter counter method; details: SK-MEL-2, 48 h, read-out: GI; outline: as §1
MDA-MB-435 = assay: Growth inhibition of human MDA-MB-435 cells at 10 uM after 48 hrs by coulter counter method; details: MDA-MB-435, 48 h, read-out: GI; outline: as §1
UO-31 = assay: Growth inhibition of human UO31 cells at 10 uM after 48 hrs by coulter counter method; outline: as §1
HCT-116 = assay: Growth inhibition of human HCT116 cells at 10 uM after 48 hrs by coulter counter method; details: HCT-116, 48 h, read-out: GI; outline: as §1
SNB-75 = assay: Growth inhibition of human SNB75 cells at 10 uM after 48 hrs by coulter counter method; details: SNB-75, 48 h, read-out: GI; outline: as §1
M14 = assay: Growth inhibition of human M14 cells at 10 uM after 48 hrs by coulter counter method; details: M14, 48 h, read-out: GI; outline: as §1
ACHN = assay: Growth inhibition of human ACHN cells at 10 uM after 48 hrs by coulter counter method; details: read-out: GI; outline: as §1
HL-60(TB) = assay: Growth inhibition of human HL-60(TB) cells at 10 uM after 48 hrs by coulter counter method; details: HL-60, 48 h, read-out: GI
Outline: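 Single-dose screen on the NCI 60-line panel (leukemia subpanel). Compound is dissolved in DMSO and diluted in PBS, with final DMSO below 1%. Duplicate wells hold 6 × 10⁴ cells/ml at 37 °C, 5% CO₂, for 48 h. Cells are counted by Coulter counter after 10-fold saline dilution. Read-out is percent growth versus PBS/DMSO controls, expressed as % growth inhibition.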

RPMI-8226 = assay: Growth inhibition of human RPMI8226 cells at 10 uM after 48 hrs by coulter counter method; details: RPMI-8226, 48 h, read-out: GI; outline: as §1
SF-268 = assay: Growth inhibition of human SF268 cells at 10 uM after 48 hrs by coulter counter method; details: SF-268, 48 h, read-out: GI; outline: as §1
SK-MEL-5 = assay: Growth inhibition of human SK-MEL-5 cells at 10 uM after 48 hrs by coulter counter method; details: SK-MEL-5, 48 h, read-out: GI; outline: as §1
U-251 = assay: Growth inhibition of human U251 cells at 10 uM after 48 hrs by coulter counter method; details: U-251, 48 h, read-out: GI; outline: as §1
A549 = assay: Growth inhibition of human A549 cells at 10 uM after 48 hrs by coulter counter method; details: A549, 48 h, read-out: GI; outline: as §1
A498 = assay: Growth inhibition of human A498 cells at 10 uM after 48 hrs by coulter counter method; details: A498, 48 h, read-out: GI; outline: as §1

## O=C1CN2N=C(c3ccc(Cl)cc3)SC2=N1
HCT-15
  inhibition of growth at 10 µM: 51.2%
OVCAR-8
  inhibition of growth at 10 µM: 39.8%
UACC-257
  inhibition of growth at 10 µM: < 10%
NCI/ADR-RES
  inhibition of growth at 10 µM: < 10%
Malme-3M
  inhibition of growth at 10 µM: 22%
SR
  inhibition of growth at 10 µM: 32.5%
MOLT-4
  inhibition of growth at 10 µM: 24%
SK-MEL-28
  inhibition of growth at 10 µM: < 10%
SNB-19
  inhibition of growth at 10 µM: 18.2%
CAKI-1
  growth inhibition (GI): Active
SN12C
  inhibition of growth at 10 µM: 20.1%
LOX IMVI
  growth inhibition (GI): Active
MDA-MB-468
  inhibition of growth at 10 µM: < 10%
UACC-62
  inhibition of growth at 10 µM: 20.7%
PC-3
  inhibition of growth at 10 µM: 25.7%
NCI-H322M
  inhibition of growth at 10 µM: 31%
NCI-H226
  inhibition of growth at 10 µM: 11.4%
EKVX
  inhibition of growth at 10 µM: < 10%
IGROV-1
  growth inhibition (GI): Active
BT-549
  inhibition of growth at 10 µM: 39.5%
SF-295
  inhibition of growth at 10 µM: 38.6%
MCF7
  inhibition of growth at 10 µM: 25.7%
786-0
  inhibition of growth at 10 µM: < 10%
NCI-H23
  inhibition of growth at 10 µM: 14.9%
NCI-H522
  inhibition of growth at 10 µM: 32.4%
HT-29
  inhibition of growth at 10 µM: 31.1%
TK-10
  inhibition of growth at 10 µM: < 10%
T47D
  inhibition of growth at 10 µM: 13%
KM12
  inhibition of growth at 10 µM: 38.3%
K562
  inhibition of growth at 10 µM: 18.8%
CCRF-CEM
  inhibition of growth at 10 µM: 62.5%
SK-MEL-2
  inhibition of growth at 10 µM: < 10%
MDA-MB-435
  inhibition of growth at 10 µM: 11.7%
UO-31
  growth inhibition (GI): Active
HCT-116
  inhibition of growth at 10 µM: 39.9%
SNB-75
  inhibition of growth at 10 µM: < 10%
M14
  inhibition of growth at 10 µM: 31.4%
ACHN
  inhibition of growth at 10 µM: 17.3%
HL-60(TB)
  inhibition of growth at 10 µM: < 10%
RPMI-8226
  inhibition of growth at 10 µM: 43.5%
SF-268
  inhibition of growth at 10 µM: 16.5%
SK-MEL-5
  inhibition of growth at 10 µM: 21.2%
U-251
  inhibition of growth at 10 µM: 19.9%
A549
  inhibition of growth at 10 µM: < 10%
A498
  inhibition of growth at 10 µM: < 10%

Source: ChEMBL document CHEMBL1926577, “Novel 1,3,4-heterodiazole analogues: synthesis and in-vitro antitumor activity” (2012)
